Data published in ChEMBL document CHEMBL3745596, “Chlorophenoxy aminoalkyl derivatives as histamine H(3)R ligands and antiseizure agents” (Bioorg Med Chem, 2016).
Activity calls are given as the source filed them.

How the values were obtained:
Mus musculus [1] = assay: Neurotoxicity in CF1 albino mouse at 3 mg/kg, ip after 0.5 hrs by rotarod test; assay type: toxicity, organism-based; conditions: in vivo
How it was run: (§1)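 Rotarod neurotoxicity in male albino CF-1 mice dosed ip with compound suspended in 0.5% methylcellulose. Animal placed on a 1 inch diameter knurled plastic rod rotating at 6 rpm. Neurotoxicity scored when the animal falls off three times within 1 min. Readout is number of animals toxic/number tested at the stated time after dosing. TD50 with 95% confidence interval from the quantitative study.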

Mus musculus [2] = assay: Anticonvulsant activity in CF1 albino mouse assessed as protection against subcutaneous pentetrazole-induced seizure at 30 mg/kg, ip after 0.5 hrs; assay type: functional, organism-based
How it was run: (§2)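 Male CF-1 mice, ip in 0.5% methylcellulose; pentetrazole at CD97 (85 mg/kg) injected subcutaneously in a loose fold of neck skin. Observed 30 min; absence of even a threshold seizure (single clonic spasm lasting at least 5 s) counted as protection. Scored protected/tested, or ED50.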

Mus musculus [3] = assay: Neurotoxicity in CF1 albino mouse at 100 mg/kg, ip after 4 hrs by rotarod test; assay type: toxicity, organism-based; conditions: in vivo; how it was run: as §1
Mus musculus [4] = assay: Neurotoxicity in CF1 albino mouse assessed as vocalization at 30 mg/kg, ip after 0.5 hrs by rotarod test; assay type: toxicity, organism-based; conditions: in vivo
How it was run: (§3)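 Rotarod neurotoxicity in male CF-1 mice dosed ip as 0.5% methylcellulose suspension: mouse placed on 1 inch knurled rod rotating at 6 rpm; toxicity when the animal falls off three times within 1 min, with other signs noted. Scored as toxic/tested at 0.5 h and 4 h.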

Mus musculus [5] = assay: Neurotoxicity in CF1 albino mouse assessed as death at 100 mg/kg, ip after 0.5 hrs by rotarod test; assay type: toxicity, organism-based; conditions: in vivo
How it was run: (§4)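 Male albino CF-1 mice dosed ip with compound suspended in 0.5% methylcellulose, then placed on a 1-inch knurled plastic rod turning at 6 rpm. A fall three times within 1 min counted as neurotoxicity. Observations were made at 0.5 h and 4 h after dosing. Result given as animals showing toxicity per animals tested, with the kind of toxicity recorded.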

Mus musculus [6] = assay: Neurotoxicity in CF1 albino mouse at 300 mg/kg, ip after 4 hrs by rotarod test; assay type: toxicity, organism-based; conditions: in vivo; how it was run: as §1
Histamine H3 receptor [7] = biological target: T1, Histamine H3 receptor (Homo sapiens, UniProt Q9Y5N1); assay: Displacement of [3H]-Nalpha-methylhistamine from human recombinant histamine H3 receptor expressed in HEK293 cells after 90 mins; assay type: cell-based
T1 sequence (Q9Y5N1 whole entry): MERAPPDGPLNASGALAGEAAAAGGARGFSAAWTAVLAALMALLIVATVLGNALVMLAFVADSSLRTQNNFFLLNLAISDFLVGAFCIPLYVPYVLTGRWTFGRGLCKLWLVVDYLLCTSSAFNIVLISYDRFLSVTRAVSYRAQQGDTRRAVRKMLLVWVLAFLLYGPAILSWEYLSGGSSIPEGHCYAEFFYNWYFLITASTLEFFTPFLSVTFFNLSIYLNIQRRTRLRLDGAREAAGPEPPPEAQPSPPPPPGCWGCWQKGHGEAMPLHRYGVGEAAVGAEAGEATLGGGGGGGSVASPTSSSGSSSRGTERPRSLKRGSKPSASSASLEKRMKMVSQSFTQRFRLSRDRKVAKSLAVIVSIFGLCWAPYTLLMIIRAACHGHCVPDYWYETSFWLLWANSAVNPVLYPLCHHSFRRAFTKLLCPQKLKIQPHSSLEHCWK

Mus musculus [8] = assay: Anticonvulsant activity in CF1 albino mouse assessed as protection against subcutaneous pentetrazole-induced seizure at 30 mg/kg, ip after 4 hrs; assay type: functional, organism-based; how it was run: as §2
Mus musculus [9] = assay: Neurotoxicity in CF1 albino mouse at 30 mg/kg, ip after 4 hrs by rotarod test; assay type: toxicity, organism-based; conditions: in vivo; how it was run: as §1
Mus musculus [10] = assay: Neurotoxicity in CF1 albino mouse at 10 mg/kg, ip after 0.5 hrs by rotarod test; assay type: toxicity, organism-based; conditions: in vivo; how it was run: as §3
Mus musculus [11] = assay: Anticonvulsant activity in CF1 albino mouse assessed as protection against maximal electroshock-induced seizure at 30 mg/kg, ip after 0.5 hrs; assay type: functional, organism-based
How it was run: (§5)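 Male CF-1 mice dosed ip as suspension in 0.5% methylcellulose. Corneal electrodes deliver 60 Hz alternating current, 50 mA for […], after a drop of 0.5% tetracaine HCl in 0.9% NaCl per eye. Protection means abolition of hindlimb tonic extension; scored as protected/tested, or ED50 with 95% confidence interval.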

Mus musculus [12] = assay: Neurotoxicity in CF1 albino mouse assessed as death at 300 mg/kg, ip after 0.5 hrs by rotarod test; assay type: toxicity, organism-based; conditions: in vivo; how it was run: as §4
Mus musculus [13] = assay: Anticonvulsant activity in CF1 albino mouse assessed as protection against maximal electroshock-induced seizure at 10 mg/kg, ip after 0.5 hrs; assay type: functional, organism-based; how it was run: as §5
Mus musculus [14] = assay: Anticonvulsant activity in CF1 albino mouse assessed as protection against maximal electroshock-induced seizure at 30 mg/kg, ip after 4 hrs; assay type: functional, organism-based; how it was run: as §5
Mus musculus [15] = assay: Anticonvulsant activity in CF1 albino mouse assessed as protection against maximal electroshock-induced seizure at 3 mg/kg, ip after 0.5 hrs; assay type: functional, organism-based; how it was run: as §5
Mus musculus [16] = assay: Anticonvulsant activity in CF1 albino mouse assessed as protection against maximal electroshock-induced seizure at 100 mg/kg, ip after 0.5 hrs; assay type: functional, organism-based; how it was run: as §5
Mus musculus [17] = assay: Neurotoxicity in CF1 albino mouse at 30 mg/kg, ip after 0.5 hrs by rotarod test; assay type: toxicity, organism-based; conditions: in vivo; how it was run: as §1
Mus musculus [18] = assay: Neurotoxicity in CF1 albino mouse at 50 mg/kg, ip after 4 hrs by rotarod test; assay type: toxicity, organism-based; conditions: in vivo; how it was run: as §1
Mus musculus [19] = assay: Anticonvulsant activity in CF1 albino mouse assessed as protection against 6 Hz-psychomotor-induced seizure at 50 mg/kg, ip after 0.5 hrs; assay type: functional, organism-based
How it was run: (§6)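 Male CF-1 mice, ip suspension in 0.5% methylcellulose. Corneal stimulation 0.2 ms monopolar rectangular pulses at 6 Hz, 32 mA for 3 s via constant-current device; mice without minimal clonic phase seizure counted protected. Groups of four; read at 0.25, 0.5, 1, 2, 4 h; result as protected/tested.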

Mus musculus [20] = assay: Anticonvulsant activity in CF1 albino mouse assessed as protection against 6 Hz-psychomotor-induced seizure at 50 mg/kg, ip after 0.25 hrs; assay type: functional, organism-based; how it was run: as §6
Mus musculus [21] = assay: Neurotoxicity in CF1 albino mouse assessed as unable to grasp rotarod at 100 mg/kg, ip after 0.5 hrs by rotarod test; assay type: toxicity, organism-based; conditions: in vivo; how it was run: as §3
Mus musculus [22] = assay: Anticonvulsant activity in CF1 albino mouse assessed as protection against 6 Hz-psychomotor-induced seizure at 50 mg/kg, ip after 4 hrs; assay type: functional, organism-based; how it was run: as §6
Rattus norvegicus = assay: Anticonvulsant activity in Sprague-Dawley rat assessed as protection against maximal electroshock-induced seizure at 30 mg/kg, po; assay type: functional
Mus musculus [23] = assay: Anticonvulsant activity in CF1 albino mouse assessed as protection against subcutaneous pentetrazole-induced seizure at 100 mg/kg, ip after 0.5 hrs; assay type: functional, organism-based; how it was run: as §2
Mus musculus [24] = assay: Anticonvulsant activity in CF1 albino mouse assessed as protection against 6 Hz-psychomotor-induced seizure at 50 mg/kg, ip after 1 hr; assay type: functional, organism-based; how it was run: as §6
Mus musculus [25] = assay: Anticonvulsant activity in CF1 albino mouse assessed as protection against subcutaneous pentetrazole-induced seizure at 100 mg/kg, ip after 4 hrs; assay type: functional, organism-based; how it was run: as §2
Mus musculus [26] = assay: Neurotoxicity in CF1 albino mouse at 50 mg/kg, ip after 2 hrs by rotarod test; assay type: toxicity, organism-based; conditions: in vivo; how it was run: as §1
Mus musculus [27] = assay: Neurotoxicity in CF1 albino mouse at 50 mg/kg, ip after 1 hr by rotarod test; assay type: toxicity, organism-based; conditions: in vivo; how it was run: as §1
Mus musculus [28] = assay: Neurotoxicity in CF1 albino mouse at 50 mg/kg, ip after 0.5 hrs by rotarod test; assay type: toxicity, organism-based; conditions: in vivo; how it was run: as §1
Mus musculus [29] = assay: Anticonvulsant activity in CF1 albino mouse assessed as protection against maximal electroshock-induced seizure at 100 mg/kg, ip after 4 hrs; assay type: functional, organism-based; how it was run: as §5
Cytochrome P450 3A4 = Cytochrome P450 3A4 (Homo sapiens, UniProt P08684); assay: Inhibition of CYP3A4 (unknown origin) up to 10 uM; assay type: ADME
Sequence of Cytochrome P450 3A4 (P08684 whole entry): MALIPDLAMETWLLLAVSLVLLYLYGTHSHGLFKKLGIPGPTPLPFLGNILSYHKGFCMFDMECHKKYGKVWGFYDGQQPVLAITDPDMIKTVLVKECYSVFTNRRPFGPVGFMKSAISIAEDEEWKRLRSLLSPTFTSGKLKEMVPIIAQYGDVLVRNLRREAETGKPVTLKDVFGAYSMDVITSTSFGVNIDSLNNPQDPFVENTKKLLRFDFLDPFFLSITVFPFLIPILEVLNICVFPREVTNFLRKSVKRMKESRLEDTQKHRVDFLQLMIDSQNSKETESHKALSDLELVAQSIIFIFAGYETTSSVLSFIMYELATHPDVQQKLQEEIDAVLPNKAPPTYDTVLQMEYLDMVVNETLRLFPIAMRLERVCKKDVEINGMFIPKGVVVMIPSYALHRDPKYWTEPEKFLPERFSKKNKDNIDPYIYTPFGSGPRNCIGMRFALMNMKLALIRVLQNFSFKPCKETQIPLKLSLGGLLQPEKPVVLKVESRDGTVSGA

Liver microsome = assay: Drug metabolism in human liver microsomes after 2 hrs by UPLC-MS/MS analysis; assay type: ADME
How it was run: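 Pooled adult male and female human liver microsomes 1 mg/mL in 0.1 M Tris–HCl pH 7.4 with NADPH regeneration system; started after 5 min preincubation at 37 °C, incubated 2 h at 37 °C, stopped with cold methanol, centrifuged, supernatant analysed by UPLC with ESI tandem quadrupole MS.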

Mus musculus [30] = assay: Neurotoxicity in CF1 albino mouse assessed as unable to grasp rotarod and death at 100 mg/kg, ip after 0.5 hrs by rotarod test; assay type: toxicity, organism-based; conditions: in vivo; how it was run: as §4
Histamine H3 receptor [31] = biological target: T1, Histamine H3 receptor; assay: Antagonist activity at human recombinant histamine H3 receptor expressed in HEK293 cells assessed as inhibition of forskolin/(R)(-)-alpha-methylhistamine-induced cAMP accumulation after 1 hr by TR-FRET immunoassay; assay type: functional, cell-based
How it was run: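 HEK293 cells stably expressing hH3R, stimulated 30 min at room temperature with (R)(-)-α-methylhistamine (15 nM), forskolin and antagonist (0.1 nM–10 µM range) added together. cAMP read by TR-FRET (Eu-cAMP tracer, ULight anti-cAMP antibody, 1 h), converted via cAMP standard curve to % maximal response. Sigmoidal dose–response fit; mean of three experiments, each in triplicate.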

[32] = Antiproliferative activity against human IMR32 cells assessed as cell viability after 48 hrs by formazan EZ4U dye based assay; conditions: IMR-32, 48 h
How it was run: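 HEK-293 (1.5 × 10⁴/well) or IMR-32 (2 × 10⁴/well) cells in DMEM with 10% FBS, 37 °C, 5% CO₂, grown 24 h to about 60% confluence; compounds 0.01–250 µM final, DMSO at most 1%, 48 h.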

Row | Compound | Activity (Mus musculus [1]) | Activity (Mus musculus [2]) | Activity (Mus musculus [3]) | Activity (Mus musculus [6]) | Ki (Histamine H3 receptor [7]) | Activity (Mus musculus [8]) | Activity (Mus musculus [9]) | Activity (Mus musculus [10]) | Activity (Mus musculus [11]) | Activity (Mus musculus [12]) | Activity (Mus musculus [13]) | Activity (Mus musculus [14]) | Activity (Mus musculus [15]) | Activity (Mus musculus [17]) | Activity (Rattus norvegicus) | Activity (Mus musculus [23]) | Activity (Mus musculus [25]) | further results
1 | CC1CCN(CCCCCOc2ccc(Cl)cc2)CC1.O=C(O)C(=O)O | Non-toxic | inactive | Non-toxic | Non-toxic | 800 nM | inactive | Non-toxic | Non-toxic | Active | Toxic | inactive | Active | inactive | – | – | – | – | Activity (Mus musculus [4]): Toxic; Activity (Mus musculus [5]): Toxic
2 | CC1CCCN(CCCCCCOc2cccc(Cl)c2)C1.O=C(O)C(=O)O (stereo not given) | Non-toxic | inactive | Non-toxic | Non-toxic | 174 nM | inactive | Non-toxic | Non-toxic | Active | Toxic | inactive | inactive | inactive | Non-toxic | inactive | inactive | inactive | Activity (Mus musculus [16]): Active; Activity (Mus musculus [18]): Non-toxic; Activity (Mus musculus [19]): inactive; Activity (Mus musculus [20]): inactive; Activity (Mus musculus [21]): Toxic; Activity (Mus musculus [22]): inactive; Activity (Mus musculus [24]): inactive; Activity (Mus musculus [26]): Non-toxic; Activity (Mus musculus [27]): Non-toxic; Activity (Mus musculus [28]): Non-toxic; Activity (Mus musculus [29]): Active
3 | CC1CCCN(CCCCCOc2ccc(Cl)cc2)C1.O=C(O)C(=O)O (stereo not given) | Non-toxic | inactive | Non-toxic | Non-toxic | 133 nM | inactive | Non-toxic | Non-toxic | Active | Toxic | inactive | inactive | inactive | Non-toxic | 25% | inactive | inactive | inhibition (INH) (Cytochrome P450 3A4): Not Active; Drug metabolism (Liver microsome): metabolite_detected; Activity (Mus musculus [30]): Toxic; EC50 (Histamine H3 receptor [31]): 72 nM; IC50 [32]: 89000 nM
